These results are taken from ChEMBL document CHEMBL1127078, “Fluorocyclopropyl quinolones. 1. Synthesis and structure-activity relationships of 1-(2-fluorocyclopropyl)-3-pyridonecarboxylic acid antibacterial agents” (J Med Chem, 1993).

Series [1] has as its system Escherichia coli. The series is described as follows: Tested for minimum inhibitory concentration against Escherichia coli KL16. The format is functional. In short, it runs like this: (§1)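 Twofold broth microdilution in Mueller-Hinton broth, inoculum approximately 10^6 cfu/mL. Plates incubated 18 h at 37 °C. MIC taken as the lowest concentration preventing visible bacterial growth.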

Series [2] is described as follows: Partition coefficient of the compound. The format is ADME. To be noted: CHCl3-0.1 M phosphate buffer (pH 7.4). In short, it runs like this:
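Shake-flask distribution between CHCl3 and 0.1 M sodium phosphate buffer pH 7.4, each phase presaturated with the other. About 1–2 mg sample dissolved in the aqueous phase and its UV maximum absorbance recorded. Equal 10 mL volumes shaken 30 min at room temperature, then left 1 h to separate. Aqueous-layer UV maximum re-read. P' calculated as a ratio of the absorbance readings.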

The subject of series [3] is Escherichia coli. The series is described as follows: (§2) Dose required to inhibit DNA gyrase in Escherichia coli. The format is functional. To be noted: read-out: ID50 (the source's name).
The test system of series [4] is Staphylococcus epidermidis. The experiment in a line: Tested for minimum inhibitory concentration against Staphylococcus epidermidis 56556. It is filed as functional. In short, it runs like this:
as §1

A further series has as its system Proteus vulgaris. The series is described as follows: Tested for minimum inhibitory concentration against Proteus vulgaris 08601. It is filed as functional. In short, it runs like this:
as §1

A further series deals with Pseudomonas aeruginosa. The series is described as follows: Tested for minimum inhibitory concentration against Pseudomonas aeruginosa 32121. The format is functional. In short, it runs like this: as §1
The test system of series [5] is Enterobacter cloacae. The series is described as follows: (§3) Tested for minimum inhibitory concentration against Enterobacter cloacae 03400. It is filed as functional. In outline:
as §1

The subject of series [6] is Staphylococcus aureus. The series is described as follows: Tested for minimum inhibitory concentration against Staphylococcus aureus 209P. It is filed as functional. In outline:
as §1

For the next series, the system named is Enterococcus faecalis. The experiment in a line: Tested for minimum inhibitory concentration against Enterococcus faecalis ATCC 19433. The format is functional. In short, it runs like this: as §1
Series [7] concerns Staphylococcus aureus. The series is described as follows: Tested for minimum inhibitory concentration against Staphylococcus aureus Smith. It is filed as functional. In short, it runs like this: as §1
The subject of a further series is Streptococcus pyogenes. The experiment in a line: Tested for minimum inhibitory concentration against Streptococcus pyogenes G-36. It is filed as functional. In short, it runs like this: as §1
Series [8] concerns Escherichia coli. The series is described as follows: Tested for minimum inhibitory concentration against Escherichia coli NIHJ. It is filed as functional. In outline: as §1
The test system of another series is Klebsiella pneumoniae. The experiment in a line: Tested for minimum inhibitory concentration against Klebsiella pneumoniae. It is filed as functional. In outline: as §1
The subject of series [9] is Escherichia coli. The series is described as follows: Tested for minimum inhibitory concentration against Escherichia coli KL-16. The format is functional. In short, it runs like this: as §1
In series [10] the test system is Enterobacter cloacae. Described as §3. It is filed as functional. This is another data set of the same source.
The target of series [11] is DNA gyrase (Escherichia coli) (UniProt P0AES6+P0AES4). Described as §2. The format is protein-complex assay.
The mark [12] stands for this setting: Proteus vulgaris, read-out: MIC.
[13] abbreviates: Pseudomonas aeruginosa, read-out: MIC.
[14] abbreviates: Escherichia coli, read-out: MIC.
Where [15] appears, read: Klebsiella pneumoniae, read-out: MIC.
The mark [16] stands for this setting: Staphylococcus epidermidis, read-out: MIC.
Where [17] appears, read: Staphylococcus aureus, read-out: MIC.
Where [18] appears, read: Enterococcus faecalis, ATCC 19433, read-out: MIC.

In brackets after ≈: the same amount, converted by molar mass.

By MIC is commonly meant the smallest concentration in the dilution series that meets the test's criterion for growth inhibition. Regarding `CN1CCN(c2cc3c(cc2F)c(=O)c(C(=O)O)cn3C2CC2)CC1`, the MIC with Escherichia coli [1] was found to be 0.05 µg/mL (≈ 0.145 µM). For the same molecule, the “P'” value in series [2] came out at 20. Further, the IC50 in the series with Escherichia coli [3] was determined as 0.47 µg/mL (≈ 1.36 µM).
Take `O=C(O)c1cn(C2CC2F)c2cc(N3CCNCC3)c(F)cc2c1=O` (stereo in doubt; 24): the minimum inhibitory concentration (MIC) in series [4] was 0.2 µg/mL (≈ 0.573 µM); in the series on Proteus vulgaris (setting [12]), not above 0.05 µg/mL; in the series on Pseudomonas aeruginosa (setting [13]), not above 0.05 µg/mL; in the series with Enterobacter cloacae [5], not above 0.05 µg/mL; with Staphylococcus aureus [6], 0.1 µg/mL (≈ 0.286 µM); with Enterococcus faecalis, 1.56 µg/mL (≈ 4.47 µM). Moreover, the minimum inhibitory concentration (MIC) in the series on Staphylococcus aureus [7] is 0.1 µg/mL (≈ 0.286 µM); against Streptococcus pyogenes it was 1.56 µg/mL (≈ 4.47 µM); in the series with Escherichia coli [8] (setting [14]), not above 0.05 µg/mL; with Klebsiella pneumoniae (setting [15]), not above 0.05 µg/mL. In addition, the “P'” value in series [2] is listed as 0.16.
Take `CN1CCN(c2cc3c(cc2F)c(=O)c(C(=O)O)cn3C2CC2F)CC1` (stereo in doubt; 26) [listing 1 of 2 here]: the minimal inhibitory concentration (MIC) in series [4] was 0.1 µg/mL (≈ 0.275 µM); with Proteus vulgaris (setting [12]), not above 0.05 µg/mL; in the series with Pseudomonas aeruginosa (setting [13]), 0.2 µg/mL (≈ 0.55 µM); against Staphylococcus aureus [6], 0.1 µg/mL (≈ 0.275 µM); with Enterococcus faecalis, 0.78 µg/mL (≈ 2.15 µM); with Staphylococcus aureus [7] it was “<=0.05 ug ml-1”. Also, the MIC is 0.05 µg/mL (≈ 0.138 µM) in the series on Escherichia coli [9] (setting [14]); 1.56 µg/mL (≈ 4.29 µM) with Streptococcus pyogenes; not above 0.05 µg/mL in the series on Escherichia coli [8]; “<=0.05 ug ml-1” against Klebsiella pneumoniae; not above 0.05 µg/mL with Enterobacter cloacae [10]. The “P'” value in series [2] is reported as 7.
In turn, `CN1CCN(c2cc3c(cc2F)c(=O)c(C(=O)O)cn3C2CC2F)CC1` (stereo in doubt; 26) [listing 2 of 2 here] had an ID50 in [11] of 0.31 µg/mL (≈ 0.853 µM).
With `CN1CCN(c2cc3c(cc2F)c(=O)c(C(=O)O)cn3C2CC2F)CC1` (stereo in doubt; 27) [listing 1 of 2 here], the minimum inhibitory concentration (MIC) in series [4] worked out at 0.78 µg/mL (≈ 2.15 µM); against Proteus vulgaris, 0.1 µg/mL (≈ 0.275 µM); in the series on Pseudomonas aeruginosa, 0.39 µg/mL (≈ 1.07 µM); against Staphylococcus aureus [6], 0.78 µg/mL (≈ 2.15 µM); against Enterococcus faecalis, 12.5 µg/mL (≈ 34.4 µM); in the series with Staphylococcus aureus [7], 0.39 µg/mL (≈ 1.07 µM). The results for the minimal inhibitory concentration (MIC) against Escherichia coli [9], against Streptococcus pyogenes and with Klebsiella pneumoniae were 0.1 µg/mL (≈ 0.275 µM), 50 µg/mL (≈ 138 µM) and 0.2 µg/mL (≈ 0.55 µM), respectively.
In the case of `CN1CCN(c2cc3c(cc2F)c(=O)c(C(=O)O)cn3C2CC2F)CC1` (stereo in doubt; 27) [listing 2 of 2 here], the ID50 in series [11] was 0.92 µg/mL (≈ 2.53 µM).
For the molecule `C[C@H]1CN(c2c(F)cc3c(=O)c(C(=O)O)cn(C4CC4F)c3c2F)CCN1` (stereo in doubt; 33), the MIC in series [4] was 3.13 µg/mL (≈ 8.21 µM); with Proteus vulgaris (setting [12]), not above 0.05 µg/mL; against Pseudomonas aeruginosa it was 0.39 µg/mL (≈ 1.02 µM); with Enterobacter cloacae [5] it was not above 0.05 µg/mL; with Staphylococcus aureus [6], 1.56 µg/mL (≈ 4.09 µM); in the series on Enterococcus faecalis, 12.5 µg/mL (≈ 32.8 µM). Moreover, the minimum inhibitory concentration (MIC) in the series with Staphylococcus aureus [7] was 0.78 µg/mL (≈ 2.05 µM); in the series with Streptococcus pyogenes, 50 µg/mL (≈ 131 µM); with Escherichia coli [8] (setting [14]), not above 0.05 µg/mL; in the series on Klebsiella pneumoniae (setting [15]), 0.1 µg/mL (≈ 0.262 µM).
With `C[C@@H]1CN(c2c(F)cc3c(=O)c(C(=O)O)cn(C4CC4F)c3c2F)CCN1` (stereo in doubt; 34), the minimum inhibitory concentration (MIC) was 0.2 µg/mL (≈ 0.524 µM) in series [4]; “<=0.05 ug ml-1” in the series on Proteus vulgaris; 0.1 µg/mL (≈ 0.262 µM) in the series on Pseudomonas aeruginosa; not above 0.05 µg/mL in the series with Enterobacter cloacae [5]; 0.1 µg/mL (≈ 0.262 µM) against Staphylococcus aureus [6]; 0.78 µg/mL (≈ 2.05 µM) in the series on Enterococcus faecalis. Also, the MIC was not above 0.05 µg/mL in the series on Staphylococcus aureus [7], 0.78 µg/mL (≈ 2.05 µM) in the series on Streptococcus pyogenes, not above 0.05 µg/mL in the series on Escherichia coli [8] (setting [14]) and 0.1 µg/mL (≈ 0.262 µM) in the series with Klebsiella pneumoniae (setting [15]).
Consider `CN1CCN(c2nc3c(cc2F)c(=O)c(C(=O)O)cn3C2CC2F)CC1` (stereo in doubt; 37), for which the minimal inhibitory concentration (MIC) in series [4] was 1.56 µg/mL (≈ 4.28 µM); in the series with Proteus vulgaris (setting [12]), 0.2 µg/mL (≈ 0.549 µM); in the series with Pseudomonas aeruginosa, 0.78 µg/mL (≈ 2.14 µM); against Enterobacter cloacae [5], not above 0.05 µg/mL; in the series with Staphylococcus aureus [6], 1.56 µg/mL (≈ 4.28 µM); in the series with Enterococcus faecalis it was 25 µg/mL (≈ 68.6 µM). Besides, the minimal inhibitory concentration (MIC) is 0.78 µg/mL (≈ 2.14 µM) with Staphylococcus aureus [7], 25 µg/mL (≈ 68.6 µM) against Streptococcus pyogenes, not above 0.05 µg/mL with Escherichia coli [8] (setting [14]) and 0.2 µg/mL (≈ 0.549 µM) with Klebsiella pneumoniae (setting [15]).
For `CN1CCN(c2cc3c(cc2F)c(=O)c(C(=O)O)cn3[C@@H]2C[C@@H]2F)CC1` (stereo in doubt; 38) [listing 1 of 2 here], the MIC in [4] is 0.2 µg/mL (≈ 0.55 µM); in the series with Pseudomonas aeruginosa it was 0.1 µg/mL (≈ 0.275 µM); against Escherichia coli [9], 0.025 µg/mL (≈ 0.0688 µM); against Klebsiella pneumoniae, “<=0.05 ug ml-1”. Further, the “P'” value in series [2] is 7.3.
For `CN1CCN(c2cc3c(cc2F)c(=O)c(C(=O)O)cn3[C@@H]2C[C@@H]2F)CC1` (stereo in doubt; 38) [listing 2 of 2 here], the ID50 in [11] came out at 0.18 µg/mL (≈ 0.495 µM).
`CN1CCN(c2cc3c(cc2F)c(=O)c(C(=O)O)cn3[C@@H]2C[C@@H]2F)CC1` (stereo in doubt; 39) [listing 1 of 2 here]: the minimum inhibitory concentration (MIC) in series [4] (setting [16]) is 0.2 µg/mL (≈ 0.55 µM); with Proteus vulgaris (setting [12]) it was not above 0.05 µg/mL; with Pseudomonas aeruginosa (setting [13]) it was 0.2 µg/mL (≈ 0.55 µM); with Staphylococcus aureus [6] (setting [17]), 0.1 µg/mL (≈ 0.275 µM); with Enterococcus faecalis (setting [18]) it was 0.78 µg/mL (≈ 2.15 µM); in the series on Staphylococcus aureus [7] (setting [17]), not above 0.05 µg/mL. The MIC was 0.05 µg/mL (≈ 0.138 µM) with Escherichia coli [9] (setting [14]); 1.56 µg/mL (≈ 4.29 µM) with Streptococcus pyogenes (Streptococcus pyogenes, read-out: MIC); not above 0.05 µg/mL in the series on Escherichia coli [8]; 0.1 µg/mL (≈ 0.275 µM) in the series with Klebsiella pneumoniae (setting [15]); not above 0.05 µg/mL with Enterobacter cloacae [10]. Also, in series [2], the “P'” value is reported as 7.
As for `CN1CCN(c2cc3c(cc2F)c(=O)c(C(=O)O)cn3[C@@H]2C[C@@H]2F)CC1` (stereo in doubt; 39) [listing 2 of 2 here], the ID50 in series [11] was 0.34 µg/mL (≈ 0.936 µM).
As for `O=C(O)c1cn(C2CC2)c2cc(N3CCNCC3)c(F)cc2c1=O` [CIPROFLOXACIN], the MIC is 0.2 µg/mL (≈ 0.604 µM) in [4] (setting [16]); not above 0.05 µg/mL with Proteus vulgaris (setting [12]); not above 0.05 µg/mL in the series with Pseudomonas aeruginosa (setting [13]); 0.1 µg/mL (≈ 0.302 µM) with Staphylococcus aureus [6] (setting [17]); 0.78 µg/mL (≈ 2.35 µM) in the series on Enterococcus faecalis (setting [18]); not above 0.05 µg/mL in the series with Staphylococcus aureus [7] (setting [17]). Besides, the minimum inhibitory concentration (MIC) with Escherichia coli [9] (setting [14]) is 0.025 µg/mL (≈ 0.0754 µM); in the series on Escherichia coli [8] it was not above 0.05 µg/mL; with Klebsiella pneumoniae (setting [15]) it was not above 0.05 µg/mL. In series [11], the ID50 is 0.13 µg/mL (≈ 0.392 µM).
